Blank lines part the entries; values can stand above or below the molecule they belong to. The source made the active and inactive calls. The calls are words filed in the database; no cut-off is given here.
Experiments:
[1] = test system: Salivary alpha-amylase (Homo sapiens); assay: Inhibition of human salivary alpha-amylase assessed as formation of p-nitrophenol
[2] = molecular target: T1, Pancreatic alpha-amylase (Sus scrofa) (UniProt P00690); assay: Inhibition of pig alpha-amylase assessed as formation of p-nitrophenol
T1 sequence (whole entry): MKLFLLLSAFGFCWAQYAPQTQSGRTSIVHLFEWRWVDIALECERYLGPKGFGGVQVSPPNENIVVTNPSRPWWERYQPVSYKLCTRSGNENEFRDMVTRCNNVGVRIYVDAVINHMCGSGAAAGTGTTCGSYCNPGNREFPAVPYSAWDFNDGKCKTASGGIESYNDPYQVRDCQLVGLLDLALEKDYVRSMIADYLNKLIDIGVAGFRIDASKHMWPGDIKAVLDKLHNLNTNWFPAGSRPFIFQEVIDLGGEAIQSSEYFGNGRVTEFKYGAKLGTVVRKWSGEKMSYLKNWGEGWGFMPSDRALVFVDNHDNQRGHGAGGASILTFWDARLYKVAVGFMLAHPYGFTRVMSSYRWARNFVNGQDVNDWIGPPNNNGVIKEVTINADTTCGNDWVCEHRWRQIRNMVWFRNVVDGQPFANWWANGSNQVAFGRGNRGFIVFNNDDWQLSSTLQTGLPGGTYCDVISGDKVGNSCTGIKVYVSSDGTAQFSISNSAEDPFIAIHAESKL
Outline: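 Screening used each α-amylase with an equimolar mixture of the peptidyl substrate and p-nitrophenyl-α-D-pentaoside. The read-out was the rate of p-nitrophenol formation compared with the chromogenic substrate alone. Each data point was triplicated and averaged.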

[3] = molecular target: T2, Alpha-glucosidase (Geobacillus stearothermophilus, UniProt P94451); assay: Competitive inhibition of Bacillus stearothermophilus alpha-glucosidase assessed as production of chromogenic p-Nitrphenol measured after 3 mins by HPLC and Michaelis-Menten equation
T2 sequence (P94451 whole entry): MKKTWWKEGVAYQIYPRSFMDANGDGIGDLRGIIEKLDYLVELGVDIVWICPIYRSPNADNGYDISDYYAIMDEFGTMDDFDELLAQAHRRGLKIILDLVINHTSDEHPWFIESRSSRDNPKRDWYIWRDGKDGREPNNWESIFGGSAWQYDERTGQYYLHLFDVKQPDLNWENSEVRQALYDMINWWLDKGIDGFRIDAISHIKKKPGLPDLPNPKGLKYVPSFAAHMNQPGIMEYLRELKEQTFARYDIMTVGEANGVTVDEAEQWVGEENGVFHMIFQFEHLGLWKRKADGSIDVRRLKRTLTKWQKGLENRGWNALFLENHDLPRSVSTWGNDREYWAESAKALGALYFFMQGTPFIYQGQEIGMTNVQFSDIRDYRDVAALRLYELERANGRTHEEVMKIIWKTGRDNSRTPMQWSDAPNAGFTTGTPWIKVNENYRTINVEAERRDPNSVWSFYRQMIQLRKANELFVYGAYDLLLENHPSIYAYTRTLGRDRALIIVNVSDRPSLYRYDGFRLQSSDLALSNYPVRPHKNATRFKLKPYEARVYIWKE
Outline: (§1)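 The chromogenic substrate was p-nitrophenyl-α-D-glucopyranoside, with p-nitrophenol formation monitored. Ki was calculated from a Dixon plot. Each measurement was triplicated and averaged.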

[4] = Competitive inhibition of rice alpha-glucosidase assessed as production of chromogenic p-Nitrphenol measured after 3 mins by HPLC and Michaelis-Menten equation; design: species or system Oryza sativa
Outline: as §1

[5] = substrate: CC(=O)Nc1ccc(O[C@H]2O[C@H](CO)[C@@H](O)[C@H](O)[C@H]2O)cc1; assay: Ratio of Kcat to Km for Bacillus stearothermophilus alpha-glucosidase assessed as production of chromogenic p-acetaminophenyl; conditions: Geobacillus stearothermophilus
Outline: (§2)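 Alpha-glucosidase from Bacillus stearothermophillus was incubated with the substrate. Km was obtained by Michaelis–Menten kinetics. Vmax, kcat and kcat/Km were reported alongside Km. Each value was measured in triplicate and averaged.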

[6] = substrate: CC(=O)Nc1ccc(O[C@H]2O[C@H](CO)[C@@H](O)[C@H](O)[C@H]2O)cc1; assay: Activity at Bacillus stearothermophilus alpha-glucosidase assessed as production of chromogenic p-acetaminophenyl measured after 3 mins by HPLC Michaelis-Menten equation; conditions: Geobacillus stearothermophilus
Outline: as §2

[7] = substrate: NC(=O)[C@H](Cc1ccc(O)cc1)NC(=O)[C@H](Cc1c[nH]c2ccccc12)NC(=O)CCC(=O)Nc1ccc(O[C@H]2O[C@H](CO)[C@@H](O)[C@H](O)[C@H]2O)cc1; assay: Ratio of Kcat to Km for Bacillus stearothermophilus alpha-glucosidase assessed as production of chromogenic Sp-WY; conditions: Geobacillus stearothermophilus
Outline: as §2

[8] = substrate: O=[N+]([O-])c1ccc(O[C@H]2O[C@H](CO)[C@@H](O)[C@H](O)[C@H]2O)cc1; assay: Ratio of Kcat to Km for Bacillus stearothermophilus alpha-glucosidase assessed as production of chromogenic p-Nitrphenol; conditions: Geobacillus stearothermophilus
Outline: as §2

[9] = substrate: NC(=O)[C@H](Cc1ccc(O)cc1)NC(=O)[C@H](Cc1c[nH]c2ccccc12)NC(=O)CCC(=O)Nc1ccc(O[C@H]2O[C@H](CO)[C@@H](O)[C@H](O)[C@H]2O)cc1; assay: Activity at Bacillus stearothermophilus alpha-glucosidase assessed as production of chromogenic Sp-WY measured after 3 mins by HPLC Michaelis-Menten equation; conditions: Geobacillus stearothermophilus
Outline: as §2

[10] = substrate: O=[N+]([O-])c1ccc(O[C@H]2O[C@H](CO)[C@@H](O)[C@H](O)[C@H]2O)cc1; assay: Activity at Bacillus stearothermophilus alpha-glucosidase assessed as production of chromogenic p-Nitrphenol measured after 3 mins by HPLC and Michaelis-Menten equation; conditions: Geobacillus stearothermophilus
Outline: as §2

inhibition [1]: inactive
inhibition [2]: inactive
Molecule: NC(=O)[C@H](Cc1ccc(O)cc1)NC(=O)[C@H](Cc1c[nH]c2ccccc12)NC(=O)CCC(=O)Nc1ccc(O[C@H]2O[C@H](CO)[C@@H](O[C@H]3O[C@H](CO)[C@@H](O[C@H]4O[C@H](CO)[C@@H](O[C@H]5O[C@H](CO)[C@@H](O[C@H]6O[C@H](CO)[C@@H](O)[C@H](O)[C@H]6O)[C@H](O)[C@H]5O)[C@H](O)[C@H]4O)[C@H](O)[C@H]3O)[C@H](O)[C@H]2O)cc1

inhibition [1]: inactive
inhibition [2]: inactive
Molecule: NC(=O)[C@H](Cc1ccc(O)cc1)NC(=O)[C@H](Cc1ccccc1)NC(=O)CCC(=O)Nc1ccc(O[C@H]2O[C@H](CO)[C@@H](O[C@H]3O[C@H](CO)[C@@H](O[C@H]4O[C@H](CO)[C@@H](O[C@H]5O[C@H](CO)[C@@H](O[C@H]6O[C@H](CO)[C@@H](O)[C@H](O)[C@H]6O)[C@H](O)[C@H]5O)[C@H](O)[C@H]4O)[C@H](O)[C@H]3O)[C@H](O)[C@H]2O)cc1

inhibition [1]: inactive
inhibition [2]: inactive
Molecule: NC(=O)[C@H](Cc1c[nH]c2ccccc12)NC(=O)[C@H](Cc1ccc(O)cc1)NC(=O)CCC(=O)Nc1ccc(O[C@H]2O[C@H](CO)[C@@H](O[C@H]3O[C@H](CO)[C@@H](O[C@H]4O[C@H](CO)[C@@H](O[C@H]5O[C@H](CO)[C@@H](O[C@H]6O[C@H](CO)[C@@H](O)[C@H](O)[C@H]6O)[C@H](O)[C@H]5O)[C@H](O)[C@H]4O)[C@H](O)[C@H]3O)[C@H](O)[C@H]2O)cc1

inhibition [1]: inactive
inhibition [2]: inactive
Molecule: NC(=O)[C@H](Cc1ccccc1)NC(=O)[C@H](Cc1ccccc1)NC(=O)CCC(=O)Nc1ccc(O[C@H]2O[C@H](CO)[C@@H](O[C@H]3O[C@H](CO)[C@@H](O[C@H]4O[C@H](CO)[C@@H](O[C@H]5O[C@H](CO)[C@@H](O[C@H]6O[C@H](CO)[C@@H](O)[C@H](O)[C@H]6O)[C@H](O)[C@H]5O)[C@H](O)[C@H]4O)[C@H](O)[C@H]3O)[C@H](O)[C@H]2O)cc1

inhibition [1]: inactive
inhibition [2]: inactive
Molecule: NC(=O)[C@H](Cc1ccccc1)NC(=O)[C@H](Cc1ccc(O)cc1)NC(=O)CCC(=O)Nc1ccc(O[C@H]2O[C@H](CO)[C@@H](O[C@H]3O[C@H](CO)[C@@H](O[C@H]4O[C@H](CO)[C@@H](O[C@H]5O[C@H](CO)[C@@H](O[C@H]6O[C@H](CO)[C@@H](O)[C@H](O)[C@H]6O)[C@H](O)[C@H]5O)[C@H](O)[C@H]4O)[C@H](O)[C@H]3O)[C@H](O)[C@H]2O)cc1

inhibition [1]: inactive
inhibition [2]: inactive
Molecule: NC(=O)[C@H](Cc1ccccc1)NC(=O)[C@H](Cc1c[nH]c2ccccc12)NC(=O)CCC(=O)Nc1ccc(O[C@H]2O[C@H](CO)[C@@H](O[C@H]3O[C@H](CO)[C@@H](O[C@H]4O[C@H](CO)[C@@H](O[C@H]5O[C@H](CO)[C@@H](O[C@H]6O[C@H](CO)[C@@H](O)[C@H](O)[C@H]6O)[C@H](O)[C@H]5O)[C@H](O)[C@H]4O)[C@H](O)[C@H]3O)[C@H](O)[C@H]2O)cc1

inhibition [1]: inactive
inhibition [2]: inactive
Molecule: NC(=O)[C@H](Cc1ccc(O)cc1)NC(=O)[C@H](Cc1ccc(O)cc1)NC(=O)CCC(=O)Nc1ccc(O[C@H]2O[C@H](CO)[C@@H](O[C@H]3O[C@H](CO)[C@@H](O[C@H]4O[C@H](CO)[C@@H](O[C@H]5O[C@H](CO)[C@@H](O[C@H]6O[C@H](CO)[C@@H](O)[C@H](O)[C@H]6O)[C@H](O)[C@H]5O)[C@H](O)[C@H]4O)[C@H](O)[C@H]3O)[C@H](O)[C@H]2O)cc1

The remaining lines, values behind:

Molecule: NC(=O)[C@H](Cc1c[nH]c2ccccc12)NC(=O)[C@H](Cc1c[nH]c2ccccc12)NC(=O)CCC(=O)Nc1ccc(O[C@H]2O[C@H](CO)[C@@H](O[C@H]3O[C@H](CO)[C@@H](O[C@H]4O[C@H](CO)[C@@H](O[C@H]5O[C@H](CO)[C@@H](O[C@H]6O[C@H](CO)[C@@H](O)[C@H](O)[C@H]6O)[C@H](O)[C@H]5O)[C@H](O)[C@H]4O)[C@H](O)[C@H]3O)[C@H](O)[C@H]2O)cc1
inhibition [1]: inactive
inhibition [2]: inactive

Molecule: NC(=O)[C@H](Cc1ccc(O)cc1)NC(=O)[C@H](Cc1c[nH]c2ccccc12)NC(=O)CCC(=O)Nc1ccc(O)cc1
Ki [3]: 1400 µM

Molecule: C[C@H]1O[C@H](O[C@H]2[C@H](O)[C@@H](O)[C@@H](O[C@H]3[C@H](O)[C@@H](O)C(O)O[C@@H]3CO)O[C@@H]2CO)[C@H](O)[C@@H](O)[C@@H]1N[C@H]1C=C(CO)[C@@H](O)[C@H](O)[C@H]1O (stereo not given in full) [ACARBOSE]
Ki [4]: 4.2 µM

Molecule: O=[N+]([O-])c1ccc(O[C@H]2O[C@H](CO)[C@@H](O[C@H]3O[C@H](CO)[C@@H](O[C@H]4O[C@H](CO)[C@@H](O[C@H]5O[C@H](CO)[C@@H](O[C@H]6O[C@H](CO)[C@@H](O)[C@H](O)[C@H]6O)[C@H](O)[C@H]5O)[C@H](O)[C@H]4O)[C@H](O)[C@H]3O)[C@H](O)[C@H]2O)cc1
inhibition [1]: inactive
inhibition [2]: inactive

Molecule: NC(=O)[C@H](Cc1ccc(O)cc1)NC(=O)[C@H](Cc1c[nH]c2ccccc12)NC(=O)CCC(=O)Nc1ccc(O[C@@H]2O[C@H](CO)[C@@H](O)[C@H](O)[C@H]2O)cc1
Ki [3]: 110 µM

Molecule: NC(=O)[C@H](Cc1c[nH]c2ccccc12)NC(=O)[C@H](Cc1ccccc1)NC(=O)CCC(=O)Nc1ccc(O[C@H]2O[C@H](CO)[C@@H](O[C@H]3O[C@H](CO)[C@@H](O[C@H]4O[C@H](CO)[C@@H](O[C@H]5O[C@H](CO)[C@@H](O[C@H]6O[C@H](CO)[C@@H](O)[C@H](O)[C@H]6O)[C@H](O)[C@H]5O)[C@H](O)[C@H]4O)[C@H](O)[C@H]3O)[C@H](O)[C@H]2O)cc1
inhibition [1]: inactive
inhibition [2]: inactive

B1: Alpha-glucosidase (Geobacillus stearothermophilus), P94451 (protein)
chain: T2 sequence (P94451 whole entry)
kcat/Km [5]: 400 M⁻¹ s⁻¹
Km [6]: 1900 µM
Vmax [6]: 0.0015 µM/s
kcat [6]: 0.76 s⁻¹
kcat/Km [7]: 10000 M⁻¹ s⁻¹
kcat/Km [8]: 7600 M⁻¹ s⁻¹
Km [9]: 13 µM
Vmax [9]: 0.00025 µM/s
kcat [9]: 0.13 s⁻¹
Km [10]: 1200 µM
Vmax [10]: 0.019 µM/s
kcat [10]: 9.5 s⁻¹

From ChEMBL document CHEMBL1759986, “Selective α-glucosidase substrates and inhibitors containing short aromatic peptidyl moieties” (Bioorg Med Chem Lett, 2011)
